Data taken from ChEMBL document CHEMBL3862007, “Synthesis and antimicrobial activity of small cationic amphipathic aminobenzamide marine natural product mimics and evaluation of relevance against clinical isolates including ESBL-CARBA producing multi-resistant bacteria” (Bioorg Med Chem, 2016).

How the values were obtained:
[1] = Antibacterial activity against methicillin-resistant Staphylococcus epidermidis RP62A CCUG 31568 (ATCC 35984) after 48 hrs by microdilution method; format: functional
In short: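 Broth microdilution MIC against the reference-strain panel. Compounds were supplied as HCl salts for aqueous solubility in the test medium. Precipitation in the test buffer is flagged at higher concentrations.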

[2] = Hemolytic activity in human RBC after 1 hr; format: ADME, cell-based; conditions: Erythrocyte
[3] = system: Corynebacterium glutamicum; assay: Antibacterial activity against Corynebacterium glutamicum ATCC 13032 after 48 hrs by microdilution method; format: functional; conditions: ATCC 13032, 48 h
[4] = system: Staphylococcus aureus; assay: Antibacterial activity against Staphylococcus aureus ATCC 9144 after 48 hrs by microdilution method; format: functional; conditions: ATCC 9144, 48 h
[5] = Aqueous solubility of the compound; format: physicochemical; conditions: buffer
[6] = system: Bacillus subtilis; assay: Antibacterial activity against Bacillus subtilis 168 ATCC 23857 after 48 hrs by microdilution method; format: functional; conditions: subsp. subtilis str. 168 ATCC 23857, 48 h
[7] = system: Pseudomonas aeruginosa; assay: Antibacterial activity against Pseudomonas aeruginosa PAO1 DSM 19880 (ATCC 15692) after 48 hrs by microdilution method; format: functional
[8] = system: Escherichia coli; assay: Antibacterial activity against Escherichia coli ATCC 25922 after 48 hrs by microdilution method; format: functional; conditions: ATCC 25922, 48 h
[9] = Hemolytic activity in human RBC at 64 ug/ml after 1 hr relative to control; format: ADME, cell-based, Erythrocyte; conditions: red blood cells (RBC), read-out: Activity
[10] = Selectivity index, ratio of hemolytic EC50 for human RBC to MIC for Staphylococcus aureus ATCC 9144
[11] = system: Enterococcus faecium; assay: Antibacterial activity against vancomycin-resistant Enterococcus faecium 50901530 after 24 hrs by microdilution method; format: functional; conditions: Enterococcus faecium, 50901530, 24 h
[12] = system: Escherichia coli; assay: Antibacterial activity against multi-drug resistant/OXA-48 producing Escherichia coli 50579417 after 24 hrs by microdilution method; format: functional; conditions: Escherichia coli, 50579417, 24 h
[13] = system: Klebsiella pneumoniae; assay: Antibacterial activity against multi-drug resistant/OXA-245 producing Klebsiella pneumoniae 50625602 after 24 hrs by microdilution method; format: functional; conditions: Klebsiella pneumoniae, 50625602, 24 h
[14] = system: Acinetobacter baumannii; assay: Antibacterial activity against multi-drug resistant/OXA-23 producing Acinetobacter baumannii K63-58 after 24 hrs by microdilution method; format: functional; conditions: K63-58, 24 h
[15] = system: Pseudomonas aeruginosa; assay: Antibacterial activity against multi-drug resistant/VIM producing Pseudomonas aeruginosa 50692520 after 24 hrs by microdilution method; format: functional; conditions: Pseudomonas aeruginosa, 50692520, 24 h
[16] = system: Staphylococcus aureus; assay: Antibacterial activity against methicillin resistant Staphylococcus aureus IHT 99040 after 24 hrs by microdilution method; format: functional; conditions: IHT 99040, 24 h
[17] = system: Pseudomonas aeruginosa; assay: Antibacterial activity against multi-drug resistant/VIM-2 producing Pseudomonas aeruginosa K34-7 after 24 hrs by microdilution method; format: functional; conditions: K34-7, 24 h
[18] = system: Acinetobacter baumannii; assay: Antibacterial activity against multi-drug resistant/OXA-23 producing Acinetobacter baumannii K47-42 after 24 hrs by microdilution method; format: functional; conditions: K47-42, 24 h
[19] = system: Enterococcus faecium; assay: Antibacterial activity against vancomycin-resistant Enterococcus faecium TUH50-22 after 24 hrs by microdilution method; format: functional; conditions: TUH50-22, 24 h
[20] = system: Escherichia coli; assay: Antibacterial activity against multi-drug resistant/IMP-26 producing Escherichia coli 50857972 after 24 hrs by microdilution method; format: functional; conditions: Escherichia coli, 50857972, 24 h
[21] = system: Klebsiella pneumoniae; assay: Antibacterial activity against multi-drug resistant/KPC-2 producing Klebsiella pneumoniae K47-25 after 24 hrs by microdilution method; format: functional; conditions: K47-25, 24 h
[22] = system: Escherichia coli; assay: Antibacterial activity against multi-drug resistant/NDM-1 producing Escherichia coli 50739822 after 24 hrs by microdilution method; format: functional; conditions: Escherichia coli, 50739822, 24 h
[23] = system: Acinetobacter baumannii; assay: Antibacterial activity against multi-drug resistant/OXA-24 producing Acinetobacter baumannii K55-13 after 24 hrs by microdilution method; format: functional; conditions: K55-13, 24 h
[24] = system: Escherichia coli; assay: Antibacterial activity against multi-drug resistant/VIM-29 producing Escherichia coli 50639799 after 24 hrs by microdilution method; format: functional; conditions: Escherichia coli, 50639799, 24 h
[25] = system: Acinetobacter baumannii; assay: Antibacterial activity against multi-drug resistant/OXA-58 producing Acinetobacter baumannii K12-21 after 24 hrs by microdilution method; format: functional; conditions: K12-21, 24 h
[26] = system: Klebsiella pneumoniae; assay: Antibacterial activity against multi-drug resistant/VIM1 producing Klebsiella pneumoniae 50667959 after 24 hrs by microdilution method; format: functional; conditions: Klebsiella pneumoniae, 50667959, 24 h
[27] = system: Klebsiella pneumoniae; assay: Antibacterial activity against multi-drug resistant/NDM1 producing Klebsiella pneumoniae K66-45 after 24 hrs by microdilution method; format: functional; conditions: K66-45, 24 h
[28] = system: Acinetobacter baumannii; assay: Antibacterial activity against multi-drug resistant/OXA-23 producing Acinetobacter baumannii K44-35 after 24 hrs by microdilution method; format: functional; conditions: K44-35, 24 h
[29] = system: Enterococcus faecium; assay: Antibacterial activity against vancomycin-resistant Enterococcus faecium 50758899 after 24 hrs by microdilution method; format: functional; conditions: Enterococcus faecium, 50758899, 24 h
[30] = system: Staphylococcus aureus; assay: Antibacterial activity against methicillin resistant Staphylococcus aureus clinical isolate 85/2082 after 24 hrs by microdilution method; format: functional; conditions: isolate 85/2082, 24 h
[31] = system: Pseudomonas aeruginosa; assay: Antibacterial activity against multi-drug resistant/VIM-4 producing Pseudomonas aeruginosa K34-73 after 24 hrs by microdilution method; format: functional; conditions: K34-73, 24 h
[32] = system: Staphylococcus aureus; assay: Antibacterial activity against Staphylococcus aureus clinical isolate after 24 hrs by microdilution method; format: functional
[33] = system: Staphylococcus aureus; assay: Antibacterial activity against methicillin resistant Staphylococcus aureus N315 after 24 hrs by microdilution method; format: functional; conditions: N315, 24 h
[34] = system: Staphylococcus aureus; assay: Antibacterial activity against methicillin resistant Staphylococcus aureus clinical isolate WIS after 24 hrs by microdilution method; format: functional
[35] = system: Pseudomonas aeruginosa; assay: Antibacterial activity against multi-drug resistant/NDM1 producing Pseudomonas aeruginosa 50692172 after 24 hrs by microdilution method; format: functional; conditions: Pseudomonas aeruginosa, 50692172, 24 h
[36] = system: Escherichia coli; assay: Antibacterial activity against multi-drug resistant/NDM-1 producing Escherichia coli 50676002 after 24 hrs by microdilution method; format: functional; conditions: Escherichia coli, 50676002, 24 h
[37] = system: Enterococcus faecium; assay: Antibacterial activity against vancomycin-resistant Enterococcus faecium 50673722 after 24 hrs by microdilution method; format: functional; conditions: Enterococcus faecium, 50673722, 24 h
[38] = system: Staphylococcus aureus; assay: Antibacterial activity against methicillin resistant Staphylococcus aureus NCTC 10442 after 24 hrs by microdilution method; format: functional; conditions: NCTC 10442, 24 h
[39] = system: Klebsiella pneumoniae; assay: Antibacterial activity against multi-drug resistant/NDM1/OXA-181 producing Klebsiella pneumoniae 50531633 after 24 hrs by microdilution method; format: functional; conditions: Klebsiella pneumoniae, 50531633, 24 h
[40] = system: Enterococcus sp.; assay: Antibacterial activity against Enterococcus sp. clinical isolate after 24 hrs by microdilution method; format: functional
[41] = system: Klebsiella pneumoniae; assay: Antibacterial activity against Klebsiella pneumoniae clinical isolate after 24 hrs by microdilution method; format: functional
[42] = system: Pseudomonas aeruginosa; assay: Antibacterial activity against multi-drug resistant/IMP-14 producing Pseudomonas aeruginosa K44-24 after 24 hrs by microdilution method; format: functional; conditions: K44-24, 24 h
[43] = system: Enterococcus faecium; assay: Antibacterial activity against vancomycin-resistant Enterococcus faecium K36-18 after 24 hrs by microdilution method; format: functional; conditions: K36-18, 24 h
[44] = system: Escherichia coli; assay: Antibacterial activity against Escherichia coli clinical isolate after 24 hrs by microdilution method; format: functional
[45] = system: Pseudomonas aeruginosa; assay: Antibacterial activity against Pseudomonas aeruginosa clinical isolate after 24 hrs by microdilution method; format: functional
[46] = system: Bacillus subtilis; assay: Membranolytic activity in Bacillus subtilis 168 ATCC 23857 carrying pCSS962 plasmid measured every second for 30 secs by luciferase reporter assay; format: functional; conditions: subsp. subtilis str. 168 ATCC 23857
In short: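 B. subtilis 168 carrying pCSS962 (luciferase-expressing) was added as a suspension already containing D-luciferin, with luminescence read in real time up to 120 s. Water served as the untreated control. Chlorhexidine was added to all samples at 30 s as a membranolytic control. Fold induction is the peak sample luminescence over the water-control maximum after chlorhexidine, from two independent experiments.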

CC(C)(C)c1cc(C(=O)Nc2ccc(CC(=O)NCCNC(=N)N)cc2)cc(C(C)(C)C)c1.Cl
35%: hemolysis at 1 h, 64 ug/ml [9]
2 µg/mL: MIC [3]
> 16: Selectivity Index [10]
4 µg/mL: MIC [1] | MIC [4] | MIC [6]
16 µg/mL: MIC [7] | MIC [8]
> 64 µg/mL: EC50 [2]
Insoluble: solubility [5]

CC(C)(C)c1cc(C(=O)Nc2ccccc2C(=O)NCCNC(=N)N)cc(C(C)(C)C)c1.Cl
2 µg/mL: MIC [1] | MIC [32] | MIC90 [32]
37: Selectivity Index [10]
> 4 µg/mL: MIC [16]
8 µg/mL: MIC [29] | MIC [8] | MIC [37] | MIC [40] | MIC [43] | MIC [44] | MIC90 [44]
0.5 µg/mL: MIC [3]
16 µg/mL: MIC [13] | MIC [18] | MIC [20] | MIC [24] | MIC [28] | MIC [7] | MIC [39] | MIC [41] | MIC90 [41] | MIC [45]
37 µg/mL: EC50 [2]
> 32 µg/mL: MIC [17] | MIC [31] | MIC [36] | MIC [42]
4 µg/mL: MIC [11] | MIC [19] | MIC [30] | MIC [33] | MIC [34] | MIC [38] | MIC90 [40]
1 µg/mL: MIC [4] | MIC [6]
32 µg/mL: MIC [12] | MIC [14] | MIC [15] | MIC [21] | MIC [22] | MIC [23] | MIC [25] | MIC [26] | MIC [27] | MIC [35] | MIC90 [45]

CC(C)(C)c1cc(C(=O)NCc2ccc(C(=O)NCCNC(=N)N)cc2)cc(C(C)(C)C)c1.Cl
Insoluble: solubility [5]
2 µg/mL: MIC [3]
16 µg/mL: MIC [7] | MIC [8]
6.5: Selectivity Index [10]
52 µg/mL: EC50 [2]
8 µg/mL: MIC [1] | MIC [4] | MIC [6]

CC(C)(C)c1cc(C(=O)Nc2ccc(C(=O)NCCNC(=N)N)cc2)cc(C(C)(C)C)c1.Cl
8 µg/mL: MIC [8] | MIC [40] | MIC [44]
38 µg/mL: EC50 [2]
active: Activity [46] Dose-dependent effect
4 µg/mL: MIC [1] | MIC [4] | MIC [6] | MIC [32]
> 64 µg/mL: MIC [45]
9.5: Selectivity Index [10]
2 µg/mL: MIC [3]
16 µg/mL: MIC [7] | MIC [41]

CC(C)(C)c1cc(C(=O)Nc2cccc(C(=O)NCCNC(=N)N)c2)cc(C(C)(C)C)c1.Cl
4 µg/mL: MIC [1] | MIC [4] | MIC [6] | MIC [32] | MIC90 [32]
> 32 µg/mL: MIC [21] | MIC [23] | MIC [31]
> 8 µg/mL: MIC [16]
32 µg/mL: MIC [12] | MIC [14] | MIC [18] | MIC [22] | MIC [25] | MIC [28]
9.3: Selectivity Index [10]
16 µg/mL: MIC [13] | MIC [15] | MIC [17] | MIC [20] | MIC [24] | MIC [26] | MIC [27] | MIC [35] | MIC [36] | MIC [39] | MIC [40] | MIC [41] | MIC90 [41] | MIC [42] | MIC [44] | MIC90 [44] | MIC90 [45]
2 µg/mL: MIC [3]
8 µg/mL: MIC [11] | MIC [19] | MIC [29] | MIC [30] | MIC [7] | MIC [33] | MIC [8] | MIC [34] | MIC [37] | MIC [38] | MIC90 [40] | MIC [43] | MIC [45]
37 µg/mL: EC50 [2]
